In the EternaBench riboswitch data:

Tested on: MS2 coat protein
Assay: apparent Kd, MS2 coat protein; higher = weaker binding; RNA-MaP array; FMN 200 µM where present
Method in brief: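 The apparent Kd is the median of filtered binding-curve fits, one per cluster, to green signal normalised to red-channel RNA signal and control-cluster median Fmax. The clusters were on Illumina sequencing chips, and stalled E. coli RNA polymerase had transcribed the designs on them. Titration used SNAP-549-labelled MS2 coat protein from 0.7 or 1.5 nM, doubling to 3 µM, without and then with constant ligand, in 100 mM Tris-HCl pH 7.5, 80 mM KCl, 4 mM MgCl2, BSA, DTT, yeast tRNA and Tween-20.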

[1] = designed as: ON switch for flavin mononucleotide, no ligand
[2] = ligand present: flavin mononucleotide, designed as: ON switch for flavin mononucleotide
[3] = designed as: OFF switch for flavin mononucleotide, no ligand
[4] = ligand present: flavin mononucleotide, designed as: OFF switch for flavin mononucleotide

Sequence | apparent Kd [1] [nM] | apparent Kd [2] [nM] | apparent Kd [3] [nM] | apparent Kd [4] [nM]
GAUGCUAUCCGAGGAUAUUCAUACCGGAAACGGACAUGAGGAUCACCCAUGUGGCGAAAGCCUUGGGAGAAGGCGGAUAGCAUC | 581 | 23.4 | – | –
GGUGACCUUGUAAGGAUAUCGAAUUUAGAUGAGCACGAGAAGGUACAUGAGGAUCACCCAUGUCUGCGGUAACU | – | – | 50.8 | 102
GGCGGUGACAUAGGAUAUCUUCUAAUGCACAUGAGGAUCACCCAUGUCGCUACGCACGGGUUUGAAGAGAAGGGUGUUCGUGCC | 346 | 286 | – | –
AGUUGGCGAGGAUAUACAUGAGGAUCACCCAUGUGAAUAAUAAUAGUGAGGAAGAAAAGUAGAAGGCGCUGACA | – | – | 49.7 | 237
UGUGUCAUCGAGAAGGCCUCAACAUGAGGAUCACCCAUGUUGUAAUAUGGGAGGAUAUCGAUGAUACAGCUACGUUUCGUAGCG | 19.8 | 5.56 | – | –
GUCUGUUACGAGAAGGACAAUUGGAUGCAGGCUGUAGGAUAUCGAGGCAGACAUGAGGAUCACCCAUGUAGGCUUACGAUGGGU | – | – | 11.7 | 19.1
UGUAUGGACAGAGGAUAUACAGAUAGGAUCUACUAUCAAACAGUCCUGACAUGAGGAUCACCCAUGUAGAAGGCUGUCCAUACU | – | – | 22.8 | 105
GCUGCAUAUGAGAAGGCGAUCAUGAAACAUGAUCGAGGAUAUCAUGUUUACAUGAGGAUCACCCAUGUAUGGGUAUAAUGCAGC | 492 | 14 | – | –
AAAGAAAACAUAGGAUAUGUAACAUGAGGAUCACCCAUGUAUACCUCGUAAGAGAUGAUGGAUGGACAGAAGGAUGAUCUCAGG | 140 | 214 | – | –
AUGAGCCGAGGAGGAUAUGACGGGUGCUAAAUCACAUGAGGAUCACCCAUGUCAGAAGGCCUCGCCAUAUUUGAUGCUUUAGAG | – | – | 201 | 9.55
GCGCUUAAACAGAAGGCCAAAUACAUGAGGAUCACCCAUGUCGAAUCAUGGAGGAUAUGUUAUUAAUUACACGCAGAUGAGCGC | 124 | 10.7 | – | –
AUCUUUAACAUAGGAUAUAGUAUGAUGGUUUAAUUAGAAGGAUGUCACAUGAGGAUCACCCAUGUAAUAGGAUUACCCAUGUAU | – | – | 20.2 | 15.7
GGGUAUAUUACAUGAGGAUCACCCAUGUCAGAAAGGGUAAUCAGAAGGUACUAUUAGAGAAAGAGUAAGGAUAUGAUUAUACCC | 176 | 22.8 | – | –
UGGUACUUCGGAGGAUAUCAUGUAGAUACAUGAGGAUCACCCAUGUCGUACGAGAGUACGGAGAUUGAGAAGGCCGAAGUACCU | 31.2 | 16 | – | –
AGAUCGAUUGUGAGGAUAUUGACCGGACGACCCAUCGAGAAGGCACAUGAGGAUCACCCAUGUGAGUCGGUUUA | – | – | 14.9 | 18.2
AACGCUAAAGGAUAUACAUGAGGAUCACCCAUGUUGAGGAAGGUUAGAUGAGGAGUAAGUAGAAGGUUAGACGA | – | – | 29.2 | 25.7
CUCAUGUGAGGAUAUGUGAUCAACCUUCUAUAUAGAUGAUGACAGAAGGCACAUGAGGAUCACCCAUGUAGAUC | – | – | 65.5 | 20.1
GUGGUCAGACAUGAGGAUCACCCAUGUGGAAUAAAUAAGGAAAAGGAUAUGGAAUAUAGGAUAUACCAGAAGGUUUGGUUGGUG | 105 | 127 | – | –
UUGUUAUAUGUAGGAUAUGCAUAUUAUUAUUAUGCAGAAGGACAUGAGGAUCACCCAUGUGUAUUGUUAUUAUAUAUUAUAUAU | – | – | 22.3 | 29.5
GGAUGACAAAGUCAUCCUAUUCGAACAUGAGGAUCACCCAUGUAGGAUAUGCUUCUCAAAGAGAAGCAGAAGGACAUGUGCCUU | – | – | 32 | 182
GCUGGUCAAGGAUAUAUAUGACGUGCUUCGGCACGAAGAUCACAUGAGGAUCACCCAUGUAGAAGGUGACCAGC | – | – | 96.9 | 793
GGUCUGAUAUGAGGAUAUGCUCAGGAAUACUGAGCAGAAGGCAUGUGAAAACAUGAGGAUCACCCAUGUAUGAUCUACAGACCA | 47 | 21.8 | – | –
GAGCAGUGUAAAUAAACUCAAAUACAUGAGGAUCACCCAUGUAAGGAUAUGCAGUGGAAUACACUGCAGAAGGUACAUCACUGC | – | – | 14.3 | 20.5
GAUCCACAUGAGGAUCACCCAUGUGAGGAUAUGUCCAUAUUCGGCAAAUCGGAUAUGGACAGAAGGCACACCGG | – | – | 120 | 47.4

Sequence | apparent Kd [1] [nM] | apparent Kd [2] [nM] | apparent Kd [3] [nM] | apparent Kd [4] [nM]
AGGUAAGACUUAAUUGUGCUGGUGAGAAGGCAAAUGGUUGUGACCAACAUGAGGAUCACCCAUGUUGAGGAUAUCAUCGGUAUC | – | – | 86.2 | 361
AUGCUAGUGUGAGGAUAUCAACAUGAGGAUCACCCAUGUUGGAAGUACACGACAUGCGGUACAUCUGAGAAGGUACAUUAGCAU | – | – | 29.1 | 52
UAGGAGCAAGGAUAUACGAGGAUAUGGUAGUUUGUAGAGUGACAUGAGGAUCACCCAUGUAGAAGGUGCGUGUG | – | – | 123 | 99.7
UUACAGUGCGGGUAGGAUAUGUAGGGUGGUACAUGAGGAUCACCCAUGUAUCCACCCUUCGACCGGCAGAAGGGCCUGUCACUAC | 17.1 | 20.5 | – | –
GGAUGACAAAGUCAUCCAUAACGAACAUGAGGAUCACCCAUGUAGGAUAUGCAACUCAAAGAGUUGCAGAAGGACAUGUGCCUU | – | – | 34.6 | 273
GGGUACAUCGGAGGAUAUCAUGUCAAUACAUGAGGAUCACCCAUGUCGAUGGAGACAUCGGAGAUUGAGAAGGCCGAUGUACCG | 66.5 | 6.99 | – | –
GGGCCCGGAGGAUAUACAAUCCCGGGUUGAAAGGCCCGGGUACAUGAGGAUCACCCAUGUAGAAGGUUGGGCCC | – | – | 14.2 | 17.3
CGGCAUCAUGUAGGAUAUGCGUGGCGAAGCUAUGCAGAAGGACAUGAGGAUCACCCAUGUCUUACUGUGCGUACACAGUUGCCG | – | – | 6.29 | 11.2
GCGUAUAUAUGAUUUAUUUAACAGUCAGAAGGUGAGAAGACGACAUGAGGAUCACCCAUGUUAUUCAAGGAUAUGAUAAUGCGC | 24.9 | 11.4 | – | –
GUAGCAUACCGAGGAUAUUCAUAGAAUAAAUAAACAUGAGGAUCACCCAUGUGGCGAAAGCCUAGGGAGAAGGCGGAAUGCUAC | 183 | 20.3 | – | –
UUUUUGUCAGGAUAUCUAAUCUAGAUGUUCGCAUCUAGAUUAGAGAAGGGACAUGAGGAUCACCCAUGUAGUUU | – | – | 61.9 | 253
CUCAUGUAAGGAUAUGACUACAUAAAAAAAAAAAAAUGUAGUCAGAAGGUACAUGAGGAUCACCCAUGUACAAA | – | – | 53.7 | 35
GGGUACAUGGGAGGAUAUGGGACAUGAGGAUCACCCAUGUGAAAAUUAAAUAUGCCGAGAGGCAACUAGAAGGCCCAUGUACCG | 31.1 | 15.3 | – | –
UCCAGGCGAGGAUAUACAAAGAUUUUUUCGUUUUGUCUCGAACAUGAGGAUCACCCAUGUAGAAGGUGCUGCUG | – | – | 57.5 | 52.9
UGGUACAUGGGAGGAUAUGGGUUGAUAACAUGAGGAUCACCCAUGUUAAAUAUGGCGAGAGCCAACUAGAAGGCCCAUGUACCU | 594 | 38.8 | – | –
UGAAACUACGAGAAGGACAUGUGGUCCUUCAGUUACAUGAGGAUCACCCAUGUAGGAUAUCGUAGUUUCAGGAUCGUGAGAUCU | – | – | 38.5 | 12.7
CAGAAGUCAGGAUAUGCAUGGCGGGACUUGCGUCGUGGCGUGCAGAAGGGACAUGAGGAUCACCCAUGUGGAGG | – | – | 171 | 222
GCUUGGCGAGGAUAUACAUGAGGAUCACCCAUGUGAGAGAAUAAAGUGAGGAAGAAAAGUAGAAGGCGCUGAGG | – | – | 54 | 271
UGUUGUAUUACAGGAUAUCUAGUAUGUUUAUUUAGAGAAGGGUAUUCACAUGAGGAUCACCCAUGUAUAUACGAGGAAGUUGUG | 39.1 | 42.5 | – | –
GUUUUUCCUCAUGUACAUGAGGAACAUGAGGAUCACCCAUGUAGAAGGAAUUCUCUUAAAUUAAGUUAGGAUAUACAUAUAUUU | – | – | 464 | 285
UGUCGGCGCAGAGGAUAUUACAUGAGGAUCACCCAUGUAUGAACCAAUAGCUGGAAACAGCAAUGUAAGAAGGCUGCUCCGACA | – | – | 12.5 | 154
AUCAUGUCAGGAUAUCGUGCAGCUACCGAAAGGUAGCUGCACGAGAAGGGACAUGAGGAUCACCCAUGUAUGAA | – | – | 221 | 117
ACGUCGAGCCAGAAGGCAACAUGAGGAUCACCCAUGUAGUCCGGCUCGUGUUGAGGAUAUGGCACCCACGCGGAAGGCGCAGGU | – | – | 5.54 | 7.19
GGAAACUACGAGAAGGACAUGUGGUCCUUCAGUUACAUGAGGAUCACCCAUGUAGGAUAUCGUAGUUUCAGGAUCGUGAGAUCU | – | – | 35.4 | 13.7
